Results taken from ChEMBL document CHEMBL1629612, “Characterization and sequence analysis of extended-spectrum-{beta}-lactamase-encoding genes from Escherichia coli, Klebsiella pneumoniae, and Proteus mirabilis isolates collected during tigecycline phase 3 clinical trials” (2009).
Values after ≈ are worked out from the molar mass of the structure shown.

How the values were obtained:
Type in all cases: functional
[1] = tested on: Escherichia coli; test: Antimicrobial activity against Escherichia coli expressing beta-lactamase AmpC and extended-spectrum beta-lactamase by Etest
How it was run: (§1)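 Clinical isolates from tigecycline phase 3 trials were received as frozen primary cultures. Serial isolates from one patient were riboprinted, and only the first of identical strains was kept. β-Lactamase genes were assigned by PCR. ESBL confirmation used Etest ESBL strips carrying ceftazidime or cefotaxime, alone and combined with clavulanic acid, following the strip maker's instructions.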

[2] = tested on: Escherichia coli; test: Antimicrobial activity against Escherichia coli expressing beta-lactamase AmpC by Etest; how it was run: as §1
[3] = tested on: Klebsiella pneumoniae; test: Antimicrobial activity against Klebsiella pneumoniae expressing beta-lactamase CTX by Etest based on multiple determinants
How it was run: (§2)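 Clinical isolates from tigecycline phase 3 trials were received as frozen primary cultures. Repeat isolates from one patient were riboprinted, and only the first of identical strains was kept. β-lactamase genes were assigned by PCR against control strains, plus isoelectric focusing. ESBL confirmation used Etest ESBL strips carrying ceftazidime or cefotaxime with clavulanic acid, read per the manufacturer's instructions.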

[4] = tested on: Escherichia coli; test: Antimicrobial activity against Escherichia coli expressing beta-lactamase CTX and SHV by Etest; how it was run: as §1
[5] = tested on: Escherichia coli; test: Antimicrobial activity against Escherichia coli expressing beta-lactamase CTX by Etest based on multiple determinants; how it was run: as §1
[6] = tested on: Escherichia coli; test: Antimicrobial activity against Escherichia coli extended-spectrum beta-lactamase producing isolate by Etest; how it was run: as §1
[7] = tested on: Klebsiella pneumoniae; test: Antimicrobial activity against Klebsiella pneumoniae extended-spectrum beta-lactamase producing isolate by Etest; how it was run: as §2
[8] = tested on: Proteus mirabilis; test: Antimicrobial activity against Proteus mirabilis extended-spectrum beta-lactamase producing isolate by Etest; how it was run: as §2
[9] = tested on: Escherichia coli; test: Antimicrobial activity against Escherichia coli expressing beta-lactamase SHV by Etest; how it was run: as §1
[10] = tested on: Escherichia coli; test: Antimicrobial activity against Escherichia coli expressing beta-lactamase CTX by Etest based on single determinant; how it was run: as §1
[11] = tested on: Klebsiella pneumoniae; test: Antimicrobial activity against Klebsiella pneumoniae expressing beta-lactamase SHV by Etest based on single determinant; how it was run: as §2
[12] = tested on: Klebsiella pneumoniae; test: Antimicrobial activity against Klebsiella pneumoniae expressing beta-lactamase SHV by Etest based on multiple determinants; how it was run: as §2
[13] = tested on: Klebsiella pneumoniae; test: Antimicrobial activity against Klebsiella pneumoniae expressing beta-lactamase CTX by Etest based on single determinant; how it was run: as §2
[14] = tested on: Klebsiella pneumoniae; test: Antimicrobial activity against Klebsiella pneumoniae expressing beta-lactamase SHV and CTX by Etest; how it was run: as §2
[15] = tested on: Klebsiella pneumoniae; test: Antimicrobial activity against Klebsiella pneumoniae expressing extended-spectrum beta-lactamase and beta-lactamase AmpC by Etest; how it was run: as §1
[16] = tested on: Klebsiella pneumoniae; test: Antimicrobial activity against Klebsiella pneumoniae expressing beta-lactamase DHA by Etest; how it was run: as §1
[17] = tested on: Proteus mirabilis; test: Antimicrobial activity against Proteus mirabilis expressing extended-spectrum beta-lactamase by Etest based on single determinant; how it was run: as §2
[18] = tested on: Proteus mirabilis; test: Antimicrobial activity against Proteus mirabilis expressing extended-spectrum beta-lactamase by Etest based on multiple determinants; how it was run: as §2
[19] = tested on: Proteus mirabilis; test: Antimicrobial activity against Proteus mirabilis expressing beta-lactamase AmpC by Etest; how it was run: as §2

| SMILES | MIC50 [1] | MIC90 [1] | MIC [2] | MIC50 [3] | MIC90 [3] | MIC50 [4] | MIC90 [4] | MIC50 [5] | MIC90 [5] | MIC50 [6] | MIC90 [6] | MIC50 [7] | MIC90 [7] | MIC50 [8] | MIC90 [8] | MIC [9] | MIC50 [10] | MIC90 [10] | MIC50 [11] | MIC90 [11] | also measured |
| --- | --- | --- | --- | --- | --- | --- | --- | --- | --- | --- | --- | --- | --- | --- | --- | --- | --- | --- | --- | --- | --- |
| NC[C@H]1O[C@H](O[C@H]2[C@H](O)[C@@H](O[C@H]3O[C@H](CO)[C@@H](O)[C@H](N)[C@H]3O)[C@H](N)C[C@@H]2N)[C@H](N)C[C@@H]1O [TOBRAMYCIN] | 16 µg/mL (≈ 34.2 µM) | > 32 µg/mL | 1 µg/mL (≈ 2.14 µM) | 32 µg/mL (≈ 68.4 µM) | > 32 µg/mL | 32 µg/mL (≈ 68.4 µM) | > 32 µg/mL | 32 µg/mL (≈ 68.4 µM) | > 32 µg/mL | 32 µg/mL (≈ 68.4 µM) | > 32 µg/mL | 32 µg/mL (≈ 68.4 µM) | > 32 µg/mL | 8 µg/mL (≈ 17.1 µM) | > 32 µg/mL | 0.25 µg/mL (≈ 0.535 µM) | 32 µg/mL (≈ 68.4 µM) | > 32 µg/mL | 16 µg/mL (≈ 34.2 µM) | > 32 µg/mL | MIC [12]: 0.5 µg/mL (≈ 1.07 µM); MIC50 [13]: 16 µg/mL (≈ 34.2 µM); MIC90 [13]: > 32 µg/mL; MIC50 [14]: 32 µg/mL (≈ 68.4 µM); MIC90 [14]: > 32 µg/mL; MIC [15]: 0.25 µg/mL (≈ 0.535 µM); MIC [16]: 16 µg/mL (≈ 34.2 µM); MIC [17]: 0.5 µg/mL (≈ 1.07 µM); MIC [18]: 4 µg/mL (≈ 8.56 µM); MIC [19]: 4 µg/mL (≈ 8.56 µM) |
| CC(C)(O/N=C(\C(=O)N[C@@H]1C(=O)N2C(C(=O)[O-])=C(C[n+]3ccccc3)CS[C@H]12)c1csc(N)n1)C(=O)O [CEFTAZIDIME] | > 32 µg/mL | > 32 µg/mL | 4 µg/mL (≈ 7.32 µM) | 32 µg/mL (≈ 58.5 µM) | > 64 µg/mL | 16 µg/mL (≈ 29.3 µM) | 64 µg/mL (≈ 117 µM) | 32 µg/mL (≈ 58.5 µM) | 64 µg/mL (≈ 117 µM) | 32 µg/mL (≈ 58.5 µM) | > 64 µg/mL | 32 µg/mL (≈ 58.5 µM) | > 64 µg/mL | 64 µg/mL (≈ 117 µM) | > 64 µg/mL | 16 µg/mL (≈ 29.3 µM) | 16 µg/mL (≈ 29.3 µM) | 64 µg/mL (≈ 117 µM) | 8 µg/mL (≈ 14.6 µM) | > 64 µg/mL | MIC [12]: 16 µg/mL (≈ 29.3 µM); MIC50 [13]: 32 µg/mL (≈ 58.5 µM); MIC90 [13]: > 64 µg/mL; MIC50 [14]: 64 µg/mL (≈ 117 µM); MIC90 [14]: > 64 µg/mL; MIC [15]: 4 µg/mL (≈ 7.32 µM); MIC [16]: 64 µg/mL (≈ 117 µM); MIC [17]: 2 µg/mL (≈ 3.66 µM); MIC [18]: 2 µg/mL (≈ 3.66 µM); MIC [19]: 64 µg/mL (≈ 117 µM) |
